Reference: ChEMBL document CHEMBL4130438, “6,7-Seco-ent-Kauranoids Derived from Oridonin as Potential Anticancer Agents” (J Nat Prod, 2017)
pIC50: −log10 of the molar value. Active and inactive are the calls of the source. No cut-off for these calls is given here.

Columns and labels:
MGC-803 = assay: Antiproliferative activity against human MGC803 cells after 72 hrs by MTT assay; format: functional, cell-based; settings: MGC-803, 72 h
Procedure, shortened: (§1)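 Cells pre-incubated 24 h at 37 °C, 5% CO2 in 96-well plates, then exposed to a range of compound concentrations (DMSO ≤0.25%) for 72 h. Viable cells read by MTT colour at 570 nm. Performed in quadruplicate, repeated three times. IC50 reported as means ± SD, n = 3.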

Bel-7402 [1] = assay: Antiproliferative activity against human Bel7402 cells after 72 hrs by MTT assay; format: functional, cell-based; settings: Bel-7402, 72 h; procedure, shortened: as §1
MCF7 [2] = assay: Antiproliferative activity against human MCF7 cells after 72 hrs by MTT assay; format: functional, cell-based; settings: MCF7, 72 h; procedure, shortened: as §1
K562 = assay: Antiproliferative activity against human K562 cells after 72 hrs by MTT assay; format: functional, cell-based; settings: K562, 72 h; procedure, shortened: as §1
H22 = assay: Antitumor activity against […] cells xenografted in ICR mouse assessed as inhibition of tumor volume at 20 mg/kg, iv qd administered for 14 consecutive days measured every 2 days relative to control; format: functional; settings: 14 days
Procedure, shortened: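 Male ICR mice, five weeks old, implanted s.c. in the right flank with 1 × 10^6 H22 cells. After 7 days, randomised into groups of eight. Given i.v. once daily for 14 days, 10 or 20 mg/kg in 10% DMF/2% poloxamer/88% saline; negative controls received 0.9% saline i.v., positive control 20 mg/kg oridonin. Body weight and tumour volume (L × W²/2) recorded every 2 days. Tumours excised and weighed at sacrifice; inhibition (%) = (1 − treated/control mean tumour weight) × 100.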

Homo sapiens = species: Homo sapiens; assay: Antiproliferative activity against human KB/CP4 cells after 48 hrs by MTT assay; format: functional, cell-based
KB 3-1 = assay: Antiproliferative activity against human KB-3-1 cells after 48 hrs by MTT assay; format: functional, cell-based
MCF7 [3] = assay: Cytotoxicity against human MCF7 cells assessed as decrease in cell viability after 24 hrs by LDH release assay; format: functional, cell-based
Procedure, shortened: (§2)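 MCF-7 and Bel-7402 cells seeded at ~5 × 10^3 per well for 24 h, then exposed to compounds. LDH released into the medium measured with CytoTox-ONE reagent (10 min, ambient temperature) followed by stop solution. Fluorescence read at ex 560/em 590 nm.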

Bel-7402 [4] = assay: Cytotoxicity against human Bel7402 cells assessed as decrease in cell viability after 24 hrs by LDH release assay; format: functional, cell-based; procedure, shortened: as §2

Row | pIC50 (MGC-803) | pIC50 (Bel-7402 [1]) | pIC50 (MCF7 [2]) | pIC50 (K562) | SMILES | inhibition in vivo at 20 mg/kg (H22) | Activity (Homo sapiens) | Activity (KB 3-1) | Activity (MCF7 [3]) | Activity (Bel-7402 [4])
1 | 6.02 | 6.24 | 6.00 | 6.20 | C=C1C(=O)[C@@]23C(=O)OC[C@]4(C=CCC(C)(C)[C@H]4C=O)[C@@H]2CC[C@@H]1[C@H]3OC(C)=O |  |  |  |  | 
2 | 5.14 | < 5.00 | 5.19 | 6.00 | C=C1C(=O)[C@@]23C(=O)OC[C@]4(C=CCC(C)(C)[C@H]4C=O)[C@@H]2CC[C@@H]1[C@H]3OC(=O)c1ccc([N+](=O)[O-])cc1 |  |  |  |  | 
3 | 5.89 | 6.08 | 5.92 | 6.11 | C=C1C(=O)[C@@]23C(=O)OC[C@]4(C=CCC(C)(C)[C@H]4C=O)[C@@H]2CC[C@@H]1[C@H]3OC(=O)c1ccco1 |  |  |  |  | 
4 | 6.02 | 5.82 | 5.82 | 5.89 | C=C1C(=O)[C@@]23C(=O)OC[C@]4(C=CCC(C)(C)[C@H]4C=O)[C@@H]2CC[C@@H]1[C@H]3OC(=O)/C=C/c1ccccc1 |  |  |  |  | 
5 | 5.62 | 5.44 | 5.96 | 6.26 | C=C1C(=O)[C@@]23C(=O)OC[C@]4(C=CCC(C)(C)[C@H]4C=O)[C@@H]2CC[C@@H]1[C@H]3OC(=O)c1cccc(C)c1 |  |  |  |  | 
6 | 5.55 | 5.89 | 5.46 | 5.54 | C=C1C(=O)[C@@]23C(=O)OC[C@]4(C=CCC(C)(C)[C@H]4C=O)[C@@H]2CC[C@@H]1[C@H]3OC(=O)c1cnccn1 |  |  |  |  | 
7 | 5.14 | 5.15 | 5.47 | 5.92 | C=C1C(=O)[C@@]23C(=O)OC[C@]4(C=CCC(C)(C)[C@H]4C=O)[C@@H]2CC[C@@H]1[C@H]3OC(=O)CC |  |  |  |  | 
8 | 5.37 | 5.66 | 5.48 | 5.26 | C=C1C(=O)[C@@]23C(=O)OC[C@]4(C=CCC(C)(C)[C@H]4C=O)[C@@H]2CC[C@@H]1[C@H]3OC(=O)CCCC |  |  |  |  | 
9 | 5.52 | 5.60 | 5.19 | 5.38 | C=C1C(=O)[C@@]23C(=O)OC[C@]4(C=CCC(C)(C)[C@H]4C=O)[C@@H]2CC[C@@H]1[C@H]3O |  | Active | Active | inactive | inactive

More lines, now with the values behind:

Row | SMILES | pIC50 (MGC-803) | pIC50 (Bel-7402 [1]) | pIC50 (MCF7 [2]) | pIC50 (K562) | inhibition in vivo at 20 mg/kg (H22) | Activity (Homo sapiens) | Activity (KB 3-1) | Activity (MCF7 [3]) | Activity (Bel-7402 [4])
10 | C=C1C(=O)[C@@]23C(=O)OC[C@]4([C@@H]5O[C@@H]5CC(C)(C)[C@H]4C=O)[C@@H]2CC[C@@H]1[C@H]3O | < 5.00 | 5.34 | < 5.00 | < 5.00 |  |  |  |  | 
11 | C=C1C(=O)[C@@]23C(=O)OC[C@]4([C@@H](OS(C)(=O)=O)CCC(C)(C)[C@H]4C=O)[C@@H]2CC[C@@H]1[C@H]3OC(=O)c1ccco1 | 5.47 | 5.96 | 5.54 | 5.77 |  |  |  |  | 
12 | C=C1C(=O)[C@]23[C@H](O)[C@H]1CC[C@H]2[C@@]12CO[C@@]3(O)[C@@H](O)[C@@H]1C(C)(C)CC[C@@H]2OS(C)(=O)=O | 5.41 | 5.57 | 5.41 | 5.49 |  |  |  |  | 
13 | C=C1C(=O)[C@@]23C(=O)OC[C@]4([C@@H](OS(C)(=O)=O)CCC(C)(C)[C@H]4C=O)[C@@H]2CC[C@@H]1[C@H]3O | < 5.00 | < 5.00 | < 5.00 | < 5.00 |  |  |  |  | 
14 | C=C1C(=O)[C@@]23C(=O)OC[C@]4([C@@H](OS(C)(=O)=O)CCC(C)(C)[C@H]4C=O)[C@@H]2CC[C@@H]1[C@H]3OC(=O)CCCC | 5.49 | 5.66 | 5.43 | 5.35 |  |  |  |  | 
15 | C=C1C(=O)[C@]23[C@H](O)[C@H]1CC[C@H]2[C@@]12CO[C@]3(O)[C@@H](O)[C@@H]1C(C)(C)CC[C@@H]2O [ORIDONIN] | 5.35 | < 5.00 | 5.04 | 5.29 | 51.2% |  |  |  | 
16 | C=C1C(=O)[C@@]23C(=O)OC[C@]4(C=CCC(C)(C)[C@H]4C=O)[C@@H]2CC[C@@H]1[C@H]3OS(C)(=O)=O | 5.55 | 5.89 | 5.70 | 5.72 |  |  |  |  | 
17 | C=C1C(=O)[C@@]23C(=O)OC[C@]4([C@@H](OS(C)(=O)=O)CCC(C)(C)[C@H]4C=O)[C@@H]2CC[C@@H]1[C@H]3OS(C)(=O)=O | 5.06 | 5.42 | 5.02 | 5.92 |  |  |  |  | 
18 | C=C1C(=O)[C@@]23C(=O)OC[C@]4([C@@H](OS(C)(=O)=O)CCC(C)(C)[C@H]4C=O)[C@@H]2CC[C@@H]1[C@H]3OC(=O)c1ccc(F)cc1 | 5.35 | 5.51 | 5.26 | 5.21 |  |  |  |  | 
19 | C=C1C(=O)[C@@]23C(=O)OC[C@]4(C=CCC(C)(C)[C@H]4C=O)[C@@H]2CC[C@@H]1[C@H]3OC(=O)/C=C/c1cccc([N+](=O)[O-])c1 | 5.54 | 5.29 | 5.66 | 5.85 |  |  |  |  | 
